Results as given in ChEMBL document CHEMBL1148699, “Characterization of the intracellular mechanisms involved in the antiaggregant properties of cinnamtannin B-1 from bay wood in human platelets” (2007).
Values belong to the compound of their own block, whether it stands above or below them. Calls of active or inactive are those of the source. No cut-off for these calls is given here.

How the values were obtained:
Platelet [1] = assay: Effect on thrombin-induced human platelet aggregation at 10 uM after 10 mins; type: functional
Procedure, shortened: (§1)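 Washed human platelets (aspirin 100 µM and apyrase in PRP) suspended in HBS pH 7.45 with 1 mM Ca2+. Preincubated 10 min with 10 µM agent or DMSO vehicle, then stimulated with 0.1 U/mL thrombin at 37 °C with stirring at 1200 rpm in an aggregometer. Lag time, % rate and % aggregation read from traces; mean ± SEM of four determinations.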

Platelet [2] = assay: Effect on rate of thrombin-induced human platelet aggregation at 10 uM after 10 mins; type: functional; procedure, shortened: as §1
Platelet [3] = assay: Effect on thrombin-induced human platelet aggregation assessed as lag time at 10 uM after 10 mins; type: functional; procedure, shortened: as §1
[4] = target: Proto-oncogene tyrosine-protein kinase Src (Homo sapiens) (UniProt P12931); assay: Inhibition of thrombin-induced pp60src activation in presence of catalase
Sequence of Proto-oncogene tyrosine-protein kinase Src (Homo sapiens) (P12931 2-536 limits assumed): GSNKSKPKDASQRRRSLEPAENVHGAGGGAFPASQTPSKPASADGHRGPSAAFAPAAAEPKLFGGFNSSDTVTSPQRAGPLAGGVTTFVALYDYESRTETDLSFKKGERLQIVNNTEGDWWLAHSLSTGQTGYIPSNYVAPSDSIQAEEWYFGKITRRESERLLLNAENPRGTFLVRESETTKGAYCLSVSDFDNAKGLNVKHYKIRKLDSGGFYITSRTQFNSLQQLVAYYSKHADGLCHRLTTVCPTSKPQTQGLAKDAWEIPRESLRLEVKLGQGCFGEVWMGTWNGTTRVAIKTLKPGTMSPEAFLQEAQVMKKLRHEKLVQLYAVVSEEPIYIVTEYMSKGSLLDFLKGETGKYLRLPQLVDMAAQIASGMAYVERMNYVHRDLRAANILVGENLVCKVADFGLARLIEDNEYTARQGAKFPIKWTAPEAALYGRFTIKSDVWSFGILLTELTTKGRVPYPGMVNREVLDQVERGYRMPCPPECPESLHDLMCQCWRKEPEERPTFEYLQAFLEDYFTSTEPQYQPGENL
Procedure, shortened: (§2)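 Platelets in HBS with 1 mM Ca2+ pretreated 30 min at 37 °C with 10 µM compound, alone or with 300 U/mL catalase (10 min). Sampled 10 s before and 60 s after 0.1 U/mL thrombin. SDS-PAGE and immunoblot with anti-phospho-c-Src Y416, reprobed for total pp60src. Densitometry as % of untreated resting cells; mean ± SEM, four experiments.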

Platelet [5] = assay: Effect on rate of thrombin-induced human platelet aggregation at 0.1 uM; type: functional
Procedure, shortened: (§3)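 Washed human platelets (from aspirin- and apyrase-treated PRP) in HEPES-buffered saline, pH 7.45, with 1 mM Ca2+. Preincubated 30 min with 0.1-10 µM compound (10 mM DMSO stock) or vehicle. Stimulated with 0.1 U/mL thrombin or 10 µM ADP. Read in an aggregometer at 37 °C, stirred at 1200 rpm, as lag time, % rate and % aggregation. Mean ± SEM, six determinations.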

Platelet [6] = assay: Effect on thrombin-induced human platelet aggregation in presence of catalase; type: functional
Procedure, shortened: (§4)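 Washed human platelets in HBS with 1 mM Ca2+. Treated with 10 µM compound for 30 min, plus either 300 U/mL catalase for 10 min or 100 µM colchicine for 2 h; controls received each agent alone or vehicle. Thrombin 0.1 U/mL at 37 °C, stirring at 1200 rpm. Lag time, % rate and % aggregation recorded; mean ± SEM, six determinations.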

Platelet [7] = assay: Effect on rate of thrombin-induced human platelet aggregation in presence of catalase; type: functional; procedure, shortened: as §4
Platelet [8] = assay: Effect on thrombin-induced calcium mobilization in human platelets; type: functional, cell-based
Procedure, shortened: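 Platelets loaded with 2 µM fura-2/AM for 45 min at 37 °C, 2 × 10^8 cells/mL, stirred at 37 °C. Exposed to 10 µM compound for 30 min. Ca2+-free medium with 100 µM EGTA, then 0.1 U/mL thrombin. Excitation 340/380 nm, emission 505 nm; ratio calibrated to [Ca2+]i. Peak rise above basal taken; n = 6.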

Platelet [9] = assay: Reduction of thrombin-induced phosphotyrosine content in human platelets at 10 uM after 30 mins
Platelet [10] = assay: Effect on rate of thrombin-induced human platelet aggregation in presence of colchicine; type: functional; procedure, shortened: as §4
Platelet [11] = assay: Effect on thrombin-induced human platelet aggregation assessed as lag time at 10 uM; type: functional; procedure, shortened: as §3
[12] = target: Proto-oncogene tyrosine-protein kinase Src (Homo sapiens) (UniProt P12931); assay: Inhibition of thrombin-induced pp60src activation at 10 uM after 30 mins; procedure, shortened: as §2
Platelet [13] = assay: Effect on rate of thrombin-induced human platelet aggregation at 10 uM; type: functional; procedure, shortened: as §3
Platelet [14] = assay: Effect on thrombin-induced human platelet aggregation assessed as lag time at 0.1 uM; type: functional; procedure, shortened: as §3
Platelet [15] = assay: Effect on thrombin-induced human platelet aggregation at 1.0 uM; type: functional; procedure, shortened: as §3
Platelet [16] = assay: Effect on rate of ADP-induced human platelet aggregation at 10 uM; type: functional; procedure, shortened: as §3
Platelet [17] = assay: Effect on ADP-induced human platelet aggregation assessed as lag time at 10 uM; type: functional; procedure, shortened: as §3
Platelet [18] = assay: Effect on thrombin-induced human platelet aggregation assessed as lag time in presence of catalase; type: functional; procedure, shortened: as §4
Platelet [19] = assay: Effect on thrombin-induced human platelet aggregation assessed as lag time at 1.0 uM; type: functional; procedure, shortened: as §3
Platelet [20] = assay: Effect on thrombin-induced human platelet aggregation in presence of colchicine; type: functional; procedure, shortened: as §4
Platelet [21] = assay: Effect on thrombin-induced human platelet aggregation at 0.1 uM; type: functional; procedure, shortened: as §3
Platelet [22] = assay: Effect on of ADP-induced human platelet aggregation at 10 uM; type: functional; procedure, shortened: as §3
Platelet [23] = assay: Effect on thrombin-induced human platelet aggregation at 10 uM; type: functional; procedure, shortened: as §3
Platelet [24] = assay: Effect on thrombin-induced microtubular reorganization at 10 uM after 30 mins; type: functional, Homo sapiens
Procedure, shortened: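 Platelets pretreated with 10 µM compound for 30 min at 37 °C, then 0.1 U/mL thrombin for 1 min in HBS at 2 × 10^7 cells/mL. Fixed in an equal volume of ice-cold 3% formaldehyde in PBS for 10 min, permeabilized with 0.025% NP40, stained 30 min with 1 µM Oregon Green 488 paclitaxel. Fluorescence at ex 488/em 522 nm; n = 6.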

Platelet [25] = assay: Effect on thrombin-induced human platelet aggregation assessed as lag time in presence of colchicine; type: functional; procedure, shortened: as §4
[26] = target: Tyrosine-protein kinase BTK (Homo sapiens) (UniProt Q06187); assay: Effect on thrombin-induced Btk activation in presence of catalase
Sequence of Tyrosine-protein kinase BTK (Homo sapiens) (Q06187 whole entry): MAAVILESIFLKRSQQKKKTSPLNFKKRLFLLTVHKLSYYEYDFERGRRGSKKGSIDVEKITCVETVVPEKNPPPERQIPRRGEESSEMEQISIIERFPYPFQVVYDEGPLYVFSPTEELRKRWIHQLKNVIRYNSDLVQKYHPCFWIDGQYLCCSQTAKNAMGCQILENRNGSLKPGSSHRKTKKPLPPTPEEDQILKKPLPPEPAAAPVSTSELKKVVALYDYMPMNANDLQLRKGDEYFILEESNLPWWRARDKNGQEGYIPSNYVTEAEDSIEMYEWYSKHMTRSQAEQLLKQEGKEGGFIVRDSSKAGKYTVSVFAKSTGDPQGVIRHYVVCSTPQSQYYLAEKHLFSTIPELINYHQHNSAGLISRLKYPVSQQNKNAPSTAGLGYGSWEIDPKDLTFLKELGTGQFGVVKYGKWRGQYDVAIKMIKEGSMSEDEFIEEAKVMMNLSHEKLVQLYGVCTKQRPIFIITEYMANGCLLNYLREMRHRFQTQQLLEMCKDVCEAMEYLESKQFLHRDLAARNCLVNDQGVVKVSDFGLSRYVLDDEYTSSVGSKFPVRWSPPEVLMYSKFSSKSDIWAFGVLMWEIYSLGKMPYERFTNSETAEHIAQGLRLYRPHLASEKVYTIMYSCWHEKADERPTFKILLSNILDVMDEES
Procedure, shortened: (§5)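 Platelets in HBS with 1 mM Ca2+ held 30 min at 37 °C with 10 µM compound, alone or with 300 U/mL catalase (10 min). Samples taken 10 s before and 30 s after 0.1 U/mL thrombin, lysed in Laemmli buffer. Western blot for phospho-Btk Y223, reprobed for total Btk. Densitometry as % of resting control; mean ± SEM, four experiments.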

Platelet [27] = assay: Effect on rate of thrombin-induced human platelet aggregation at 1.0 uM; type: functional; procedure, shortened: as §3
[28] = target: Tyrosine-protein kinase BTK (Homo sapiens) (UniProt Q06187); assay: Effect on thrombin-induced Btk activation at 10 uM after 30 mins; procedure, shortened: as §5

Structure (SMILES): Cc1ccc(-c2nn(C(C)(C)C)c3ncnc(N)c23)cc1
Activity (Platelet [1]): 67.1%
Activity (Platelet [2]): 59.7%
Time (Platelet [3]): 26.5 s

Structure (SMILES): C/C(O)=C(\C#N)C(=O)Nc1cc(Br)ccc1Br
Activity (Platelet [1]): 68.7%
Activity (Platelet [2]): 66.3%
Time (Platelet [3]): 24.3 s

Activity [4]: Active
Activity [12]: Active
Activity [26]: 90%
Activity [28]: 50%
Structure (SMILES): Oc1cc(O)c2c(c1)O[C@@]1(c3ccc(O)c(O)c3)Oc3cc(O)c4c(c3[C@@H]2[C@H]1O)O[C@H](c1ccc(O)c(O)c1)[C@H](O)[C@H]4c1c(O)cc(O)c2c1O[C@H](c1ccc(O)c(O)c1)[C@H](O)C2 [CINNAMTANNIN B1]
Activity (Platelet [5]): 49%
Activity (Platelet [6]): 77%
Activity (Platelet [7]): 48.1%
Activity (Platelet [8]): inactive
Activity (Platelet [9]): Active
Activity (Platelet [10]): 40.3%
Time (Platelet [11]): 10.6 s
Activity (Platelet [13]): 42.1%
Time (Platelet [14]): 9.2 s
Activity (Platelet [15]): 80.6%
Activity (Platelet [16]): 9%
Time (Platelet [17]): 15.6 s
Time (Platelet [18]): 9.1 s
Time (Platelet [19]): 9.8 s
Activity (Platelet [20]): 74.6%
Activity (Platelet [21]): 81.9%
Activity (Platelet [22]): 9.5%
Activity (Platelet [23]): 71.8%
Activity (Platelet [24]): 15%
Time (Platelet [25]): 15 s
Activity (Platelet [27]): 43.7%

Structure (SMILES): COc1cc2c(c(OC)c1OC)-c1ccc(OC)c(=O)cc1[C@@H](NC(C)=O)CC2 [COLCHICINE]
Activity (Platelet [5]): 59%
Time (Platelet [14]): 9.3 s
Activity (Platelet [21]): 71.2%
